# Experimental data taken from publication PMC3288198 (ACS Chemical Biology, 2011).
# “Also recorded” adds a separate entry of the source. Where two headings read alike, the source gives them in different places. Where a SMILES comes first, the peptide text is derived from it. The star is where a group is joined. Cbz = O=C(OCc1ccccc1)*
# Experiments:
# Hsp90 acetylation [1] = experiment: Immunoprecipitation/immunoblot of Hsp90 acetylation in MV4-11 cells; type: cell-based, human; settings: 3 hr post-treatment
# How it was run: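 MV4-11 AML cells (10% heat-inactivated FBS, 37°C, 5% CO2) treated with test compound, harvested 3 hr post-treatment. Cells washed in cold HBSS, lysed 30 min in low-salt buffer (50 mM Tris-HCl pH 7.4, 150 mM NaCl, 10% glycerol, Triton X-100, protease/phosphatase inhibitors, 1 μM TSA), then sonicated. Hsp90 pulled down on Hsp90-conjugated beads for 1 hr. Blots probed for Hsp90, acetyl-lysine and acetyl-Hsp90 K69.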
# [2] = test system: acetylated histone H3 and H4; experiment: Western blot of acetylated histone H3/H4 in MV4-11 cells; type: cell-based, human
# How it was run: (§1)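 MV4-11 cells (10% heat-inactivated FBS, 37°C, 5% CO2) treated with test compound at a range of concentrations. Washed in cold HBSS and lysed 30 min in low-salt Tris pH 7.4 buffer with protease/phosphatase inhibitors and 1 μM TSA, then sonicated. LDS-denatured lysates run on 4–12% gradient gels. Probes: acetyl-H3, acetyl-H4, total H3, acetyl-α-tubulin, tubulin. HRP secondary, ECL read-out.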
# acetylated tubulin [3] = experiment: Western blot of acetylated tubulin in MV4-11 cells; type: cell-based, human
# How it was run: as §1
# FLT-3 and STAT5 = experiment: Western blot of FLT-3 and STAT5 levels in MV4-11 cells; type: cell-based, human; settings: for effect on FLT-3 and STAT5 protein levels: 3 hr post-treatment
# How it was run: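 MV4-11 cells cultured with 10% heat-inactivated FBS at 37°C, 5% CO2. Exposed to a concentration series of test compound, harvested 3 hr post-treatment. Lysed in low-salt Tris pH 7.4 buffer containing 1 μM TSA and sonicated. Lysates denatured in LDS and run on 4–12% gradient gels. Blots probed for FLT-3, STAT5, Erk and phospho-Erk; HRP secondary with ECL detection.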
# Hsp90 acetylation [4] = settings: 16 hrs post inhibitor treatment; cited from earlier work
# [5] = test system: mitogen stimulated proliferating PBMC; experiment: MTS cell proliferation assay, proliferating PBMC; type: cell-based, human; settings: proliferating PBMC vs AML cells ex vivo
# HDAC6 [6] = target: T1, HDAC6 (Homo sapiens, UniProt Q9UBN7); experiment: HDAC deacetylase homogenous fluorescence assay, HDAC6; type: biochemical; settings: for concentration above which HDAC6 was inhibited: data not shown
# T1 sequence (Q9UBN7 1-1215): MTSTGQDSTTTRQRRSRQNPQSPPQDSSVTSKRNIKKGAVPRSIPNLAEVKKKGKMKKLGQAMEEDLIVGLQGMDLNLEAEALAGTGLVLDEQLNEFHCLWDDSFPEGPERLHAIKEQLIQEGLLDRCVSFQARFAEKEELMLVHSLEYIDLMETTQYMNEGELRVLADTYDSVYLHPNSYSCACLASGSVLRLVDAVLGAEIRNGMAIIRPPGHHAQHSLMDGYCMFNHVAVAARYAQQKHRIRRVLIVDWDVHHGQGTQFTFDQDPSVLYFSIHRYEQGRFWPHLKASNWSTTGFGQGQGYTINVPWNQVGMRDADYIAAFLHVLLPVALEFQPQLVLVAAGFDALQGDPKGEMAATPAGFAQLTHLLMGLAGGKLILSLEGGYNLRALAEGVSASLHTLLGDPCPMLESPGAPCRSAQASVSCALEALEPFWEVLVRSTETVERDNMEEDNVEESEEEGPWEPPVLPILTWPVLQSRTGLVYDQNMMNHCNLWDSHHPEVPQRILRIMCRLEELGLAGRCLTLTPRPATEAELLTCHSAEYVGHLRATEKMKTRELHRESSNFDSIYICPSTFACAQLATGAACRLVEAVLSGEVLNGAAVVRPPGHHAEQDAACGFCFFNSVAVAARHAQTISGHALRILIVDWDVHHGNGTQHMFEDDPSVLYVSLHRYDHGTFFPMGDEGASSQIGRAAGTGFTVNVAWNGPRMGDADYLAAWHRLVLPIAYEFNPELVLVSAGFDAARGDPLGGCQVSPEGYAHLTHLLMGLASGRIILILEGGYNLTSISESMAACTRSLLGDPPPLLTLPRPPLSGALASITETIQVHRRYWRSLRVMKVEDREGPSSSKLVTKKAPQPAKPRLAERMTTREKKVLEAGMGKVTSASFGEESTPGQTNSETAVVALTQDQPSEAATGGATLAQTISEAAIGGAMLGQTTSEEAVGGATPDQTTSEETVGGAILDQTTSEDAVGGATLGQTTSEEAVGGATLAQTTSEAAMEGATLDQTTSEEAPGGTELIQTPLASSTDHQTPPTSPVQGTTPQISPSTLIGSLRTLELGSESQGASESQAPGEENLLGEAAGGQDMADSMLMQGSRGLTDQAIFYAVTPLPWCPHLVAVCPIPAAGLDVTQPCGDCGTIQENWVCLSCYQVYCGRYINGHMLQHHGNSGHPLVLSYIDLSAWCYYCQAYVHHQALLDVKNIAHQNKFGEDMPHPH
# How it was run: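 Baculovirus-expressed recombinant human enzyme (HDAC3 as HDAC3/N-CoR2 complex) incubated with serially diluted test compound over a 12-point titration. Substrate: acetylated AMC-K(Ac)GL. Deacetylated product cleaved by lysine peptidase to free MCA, read at ex 355/em 460 nm. Data normalised to control plate by plate. IC50 and SD from non-linear regression; Ki via Cheng-Prusoff, Ki = IC50/(1+[S]/Km).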
# ubiquitinated protein = experiment: Western blot of total ubiquitinated protein in MV4-11 cells; type: cell-based, human; settings: within 3 hr
# acetylated tubulin [7] = experiment: Western blot of acetylated tubulin in PBMC; type: cell-based, human; settings: PBMC from normal donors, 3 hr post-treatment
# [8] = test system: full panel of human recombinant HDAC enzymes; experiment: Inhibition profile over full panel of HDACs; type: biochemical
# How it was run: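 Panel of recombinant human HDAC1–11, 12-point titration of test compound per isozyme. Substrates: AMC-K(Ac)GL for HDAC1, 2, 3/N-CoR2, 6 and 10; AMC-K(TFA)GL for HDAC4, 5, 7, 8, 9 and 11. Peptidase-released MCA fluorescence at ex 355/em 460 nm, normalised to controls. IC50 by non-linear regression.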
# HDAC6 [9] = settings: cited from earlier work
Molecule,induction of Hsp90 acetylation (Hsp90 acetylation [1]),effect on acetylated histone H3/H4 levels [2],induction of acetylated tubulin (acetylated tubulin [3]),effect on FLT-3 and STAT5 protein levels (FLT-3 and STAT5),also measured
"O=C(CCCCCCC(=O)Nc1ccccc1)NO [SAHA, Suberoylanilide hydroxamic acid]",did not induce Hsp90 acetylation,induces both acetylated tubulin and histone,induces both acetylated tubulin and histone,did not induce Hsp90 acetylation or reduce FLT-3 and STAT5 levels,–
O=C(CCCCCCC(=O)Nc1ccc([C@H]2O[C@@H](CSc3nc(-c4ccccc4)c(-c4ccccc4)o3)C[C@@H](c3ccc(CO)cc3)O2)cc1)NO [tubacin],–,decreases in acetylated histones,–,–,induction of Hsp90 acetylation (Hsp90 acetylation [4]): does not significantly increase Hsp90 acetylation
"O=C1C=C(NCc2ccccc2)C(=O)c2ccccc21 [NQN-1, 2-benzyl-amino-naphthoquinone]",induces Hsp90 acetylation,without an increase in histone H3 and H4 acetylation; also recorded: unexpectedly caused a decrease in acetylated histone H4,selectively induced hyperacetylated tubulin,decrease within 3 hr,"selectivity, proliferating PBMC over AML (MV4-11) cell toxicity [5]: 4 fold; IC50 (HDAC6 [6]; read-out: HDAC6 IC50, 12 point titration, acetylated substrate): 5.54 ± 0.9 µM; Ki (HDAC6 [6]; read-out: HDAC6 Ki, converted from IC50 using Cheng-Prusoff equation): 1.3 ± 0.22 µM; total ubiquitinated protein level (ubiquitinated protein): increase in total ubiquitinated protein level; tubulin acetylation level in PBMC (acetylated tubulin [7]): did not increase; HDAC inhibition profile / selectivity over the panel [8]: did not inhibit other HDACs in our panel"
CC(/C=C/C(=O)NO)=C\[C@@H](C)C(=O)c1ccc(N(C)C)cc1 [TSA],did not induce Hsp90 acetylation,–,–,did not induce Hsp90 acetylation or reduce FLT-3 and STAT5 levels,–
CC(C)C[C@@H](C=O)NC(=O)[C@H](CC(C)C)NC(=O)[C@H](CC(C)C)NC(=O)OCc1ccccc1 [MG132] (Cbz-Leu-Leu-Leu-aldehyde),–,–,–,–,prevention of STAT5 degradation caused by HDAC6 inhibition (FLT-3 and STAT5; 10 μM MG132 co-treatment): did not prevent STAT5 degradation; rescue of FLT-3 degradation caused by HDAC6 inhibition (FLT-3 and STAT5; 10 μM MG132 co-treatment): rescued
Cc1ccc(NC(=O)CCCCCC(=O)Nc2ccccc2N)cc1 [inhibitor 106],did not induce Hsp90 acetylation,only induces hyperacetylated histone H3/H4,–,did not induce Hsp90 acetylation or reduce FLT-3 and STAT5 levels,–
Vitamin K2,–,–,–,–,concentration above which HDAC6 was inhibited (HDAC6 [6]): above 200 μM
CN1CCc2c(c3ccccc3n2Cc2ccc(C(=O)NO)cc2)C1 [tubastatin A],No induction of Hsp90 acetylation,decreases in acetylated histones,higher induction of tubulin acetylation,–,selectivity for HDAC6 over HDAC1 (HDAC6 [9]): > 1000
CC1=C(C/C=C(\C)CCC[C@H](C)CCC[C@H](C)CCCC(C)C)C(=O)c2ccccc2C1=O [Vitamin K1],–,–,–,–,concentration above which HDAC6 was inhibited (HDAC6 [6]): above 200 μM
"CC1=CC(=O)c2ccccc2C1=O [vitamin K3, 2-methyl-naphthoquinone]",–,–,–,–,IC50 (HDAC6 [6]): 25 µM; HDAC inhibition profile / selectivity over the panel [8]: selectively inhibited HDAC6 and HDAC8 at low μM
